Assay results from ChEMBL document CHEMBL2384909, “Development of Novel Alkene Oxindole Derivatives As Orally Efficacious AMP-Activated Protein Kinase Activators” (ACS Med Chem Lett, 2013).
Activity calls are given as the source filed them. The rule behind the calls is not given here.

How the values were obtained:
[1] = AUC (0 to 24 hrs) in Wistar rat at 10 mg/kg, po by LC-MS/MS analysis; assay type: ADME, organism-based; set-up: time < 24 hr, dose 10 mg/kg, route oral; details: plasma
L6 [2] = assay: Activation of AMPK in rat L6 cells assessed as stimulation of glucose uptake after 15 mins; assay type: cell-based
[3] = molecular target: Serine/threonine-protein kinase MARK2 (Homo sapiens) (UniProt Q7KZI7); assay: Activity at MARK2 (unknown origin)
Serine/threonine-protein kinase MARK2 (Homo sapiens), sequence (Q7KZI7 whole entry): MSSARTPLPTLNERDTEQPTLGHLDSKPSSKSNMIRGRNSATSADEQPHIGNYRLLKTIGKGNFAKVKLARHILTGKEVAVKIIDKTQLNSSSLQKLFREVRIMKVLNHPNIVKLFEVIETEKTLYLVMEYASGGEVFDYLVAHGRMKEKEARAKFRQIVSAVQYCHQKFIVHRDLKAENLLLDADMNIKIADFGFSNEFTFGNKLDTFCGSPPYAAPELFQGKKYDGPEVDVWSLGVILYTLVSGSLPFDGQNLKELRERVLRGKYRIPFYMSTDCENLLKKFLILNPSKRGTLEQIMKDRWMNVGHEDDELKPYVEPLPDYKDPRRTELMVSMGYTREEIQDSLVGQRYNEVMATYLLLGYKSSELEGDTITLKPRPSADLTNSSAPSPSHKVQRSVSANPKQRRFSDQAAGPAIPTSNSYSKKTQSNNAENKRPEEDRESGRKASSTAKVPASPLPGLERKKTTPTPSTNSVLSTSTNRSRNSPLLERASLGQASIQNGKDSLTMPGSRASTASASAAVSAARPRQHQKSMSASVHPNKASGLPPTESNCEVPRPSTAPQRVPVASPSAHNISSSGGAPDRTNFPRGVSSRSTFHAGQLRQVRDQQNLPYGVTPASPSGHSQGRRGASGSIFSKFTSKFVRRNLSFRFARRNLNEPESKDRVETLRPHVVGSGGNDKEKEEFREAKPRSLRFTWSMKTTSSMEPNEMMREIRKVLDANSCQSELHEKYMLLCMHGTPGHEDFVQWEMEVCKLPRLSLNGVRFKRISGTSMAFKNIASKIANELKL

[4] = molecular target: Voltage-gated inwardly rectifying potassium channel KCNH2 (Homo sapiens, UniProt Q12809); assay: Inhibition of human ERG
Voltage-gated inwardly rectifying potassium channel KCNH2, sequence (Q12809 whole entry): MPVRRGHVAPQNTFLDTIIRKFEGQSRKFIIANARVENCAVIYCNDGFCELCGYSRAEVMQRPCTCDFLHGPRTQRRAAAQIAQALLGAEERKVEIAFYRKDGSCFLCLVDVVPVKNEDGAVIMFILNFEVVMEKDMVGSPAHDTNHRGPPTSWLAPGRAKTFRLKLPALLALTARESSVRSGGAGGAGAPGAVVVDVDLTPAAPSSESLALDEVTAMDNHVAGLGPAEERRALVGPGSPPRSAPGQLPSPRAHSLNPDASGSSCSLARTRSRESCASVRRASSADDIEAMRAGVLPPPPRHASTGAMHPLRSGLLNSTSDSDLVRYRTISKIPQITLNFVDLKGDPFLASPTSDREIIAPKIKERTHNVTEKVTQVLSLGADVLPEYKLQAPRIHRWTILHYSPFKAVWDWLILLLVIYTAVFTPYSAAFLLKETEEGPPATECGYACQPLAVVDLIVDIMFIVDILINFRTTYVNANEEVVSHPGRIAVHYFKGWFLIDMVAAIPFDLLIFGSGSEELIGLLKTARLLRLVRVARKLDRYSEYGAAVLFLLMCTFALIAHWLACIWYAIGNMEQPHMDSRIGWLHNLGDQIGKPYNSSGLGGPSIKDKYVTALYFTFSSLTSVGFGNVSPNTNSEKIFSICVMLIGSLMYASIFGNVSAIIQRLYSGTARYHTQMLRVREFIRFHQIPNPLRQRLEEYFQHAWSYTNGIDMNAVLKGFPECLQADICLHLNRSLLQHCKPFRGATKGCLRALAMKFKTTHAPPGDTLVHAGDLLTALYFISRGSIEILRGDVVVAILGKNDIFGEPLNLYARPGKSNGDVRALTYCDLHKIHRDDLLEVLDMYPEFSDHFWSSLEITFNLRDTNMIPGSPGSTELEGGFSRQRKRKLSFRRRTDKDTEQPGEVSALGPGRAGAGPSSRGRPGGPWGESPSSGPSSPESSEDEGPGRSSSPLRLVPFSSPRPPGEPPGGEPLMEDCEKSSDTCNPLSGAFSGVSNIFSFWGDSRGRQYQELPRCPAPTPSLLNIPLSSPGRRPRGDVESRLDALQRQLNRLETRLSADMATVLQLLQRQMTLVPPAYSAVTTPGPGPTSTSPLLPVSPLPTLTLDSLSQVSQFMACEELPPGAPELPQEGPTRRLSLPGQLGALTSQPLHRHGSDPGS

AMPK alpha2/beta1/gamma1 = AMPK alpha2/beta1/gamma1 (Homo sapiens, UniProt P54619+P54646+Q9Y478); assay: Activation of recombinant AMPK alpha2beta1gamma1 (unknown origin) after 2 hrs by scintillation proximity assay; assay type: protein-complex assay
AMPK alpha2/beta1/gamma1, sequence (P54646 whole entry): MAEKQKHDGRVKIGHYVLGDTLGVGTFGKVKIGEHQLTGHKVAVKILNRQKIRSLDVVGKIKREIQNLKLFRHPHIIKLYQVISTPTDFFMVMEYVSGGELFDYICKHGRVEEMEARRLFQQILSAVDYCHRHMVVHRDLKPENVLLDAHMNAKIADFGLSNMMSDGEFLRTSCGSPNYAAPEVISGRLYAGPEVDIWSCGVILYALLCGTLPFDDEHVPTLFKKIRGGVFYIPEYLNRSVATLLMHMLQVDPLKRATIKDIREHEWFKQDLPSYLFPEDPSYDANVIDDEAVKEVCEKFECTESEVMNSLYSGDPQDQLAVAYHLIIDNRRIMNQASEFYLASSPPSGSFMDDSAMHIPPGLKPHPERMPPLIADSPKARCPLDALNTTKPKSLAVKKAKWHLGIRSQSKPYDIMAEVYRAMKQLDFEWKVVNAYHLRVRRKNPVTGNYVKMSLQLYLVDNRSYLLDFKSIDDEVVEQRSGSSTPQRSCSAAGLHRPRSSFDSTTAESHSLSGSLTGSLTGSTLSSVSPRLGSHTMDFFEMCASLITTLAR
AMPK alpha2/beta1/gamma1, sequence (P54619 whole entry): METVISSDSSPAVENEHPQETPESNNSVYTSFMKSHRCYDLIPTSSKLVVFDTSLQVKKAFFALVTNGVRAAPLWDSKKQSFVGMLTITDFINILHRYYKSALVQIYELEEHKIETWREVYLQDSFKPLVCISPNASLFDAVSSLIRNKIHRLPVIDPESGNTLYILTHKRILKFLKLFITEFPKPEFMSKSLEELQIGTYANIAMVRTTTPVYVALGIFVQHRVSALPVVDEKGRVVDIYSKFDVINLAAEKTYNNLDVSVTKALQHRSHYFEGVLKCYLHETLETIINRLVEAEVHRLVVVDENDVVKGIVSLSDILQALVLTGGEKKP
AMPK alpha2/beta1/gamma1, sequence (Q9Y478 whole entry): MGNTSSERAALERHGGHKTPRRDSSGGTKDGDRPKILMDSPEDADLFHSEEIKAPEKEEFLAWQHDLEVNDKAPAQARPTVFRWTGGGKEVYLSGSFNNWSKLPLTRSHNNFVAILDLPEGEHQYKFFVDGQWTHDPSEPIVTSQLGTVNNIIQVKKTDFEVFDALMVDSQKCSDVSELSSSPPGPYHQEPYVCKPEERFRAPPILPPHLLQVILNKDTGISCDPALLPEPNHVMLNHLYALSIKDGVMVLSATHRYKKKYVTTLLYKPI
Procedure, shortened: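 Activation of bacterially expressed AMPK α2β1γ1 was measured by scintillation proximity assay. Efficacy is expressed relative to AMP.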

[5] = molecular target: Glycogen synthase kinase-3 beta (Homo sapiens) (UniProt P49841); assay: Activity at GSK3beta (unknown origin)
Glycogen synthase kinase-3 beta (Homo sapiens), sequence (P49841 whole entry, looked up): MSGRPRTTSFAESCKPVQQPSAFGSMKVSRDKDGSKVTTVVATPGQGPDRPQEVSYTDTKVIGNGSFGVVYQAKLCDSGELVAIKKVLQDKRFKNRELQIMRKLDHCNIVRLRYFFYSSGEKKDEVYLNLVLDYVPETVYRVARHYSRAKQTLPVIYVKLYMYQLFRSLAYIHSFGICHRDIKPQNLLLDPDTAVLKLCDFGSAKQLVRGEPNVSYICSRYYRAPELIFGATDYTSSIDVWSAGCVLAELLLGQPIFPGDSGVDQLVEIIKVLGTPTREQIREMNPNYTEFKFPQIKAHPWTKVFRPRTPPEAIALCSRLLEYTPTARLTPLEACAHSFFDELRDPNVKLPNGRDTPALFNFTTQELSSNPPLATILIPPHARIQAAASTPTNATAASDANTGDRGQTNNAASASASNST

[6] = Drug metabolism in mouse liver microsomes; assay type: ADME, Microsome
Mus musculus [7] = assay: Upregulation of medium chain acyl CoA dehydrogenase gene expression in C57BL/6J mouse muscles at 15 to 150 mg/kg, po; assay type: functional, organism-based; details: Muscle tissue
[8] = Oral bioavailability in Wistar rat at 10 mg/kg by LC-MS/MS analysis; assay type: ADME, organism-based; details: in vivo
Mus musculus [9] = assay: Antidiabetic activity in diet-induced obese C57BL/6J mouse assessed as improved glucose tolerance at 50 to 150 mg/kg, po qd for 4 weeks by glucose tolerance test
[10] = Half life in Wistar rat at 10 mg/kg, po by LC-MS/MS analysis; assay type: ADME, organism-based; set-up: dose 10 mg/kg, route oral; details: in vivo
L6 [11] = assay: Induction of AMPK-mediated ACC phosphorylation in rat L6 cells by Western blotting analysis; assay type: cell-based
Liver microsomes = assay: Drug metabolism in rat liver microsomes; assay type: ADME, Microsome
Cytochrome P450 3A4 = Cytochrome P450 3A4 (Homo sapiens, UniProt P08684); assay: Inhibition of CYP3A4 (unknown origin); assay type: ADME
Cytochrome P450 3A4, sequence (P08684 whole entry): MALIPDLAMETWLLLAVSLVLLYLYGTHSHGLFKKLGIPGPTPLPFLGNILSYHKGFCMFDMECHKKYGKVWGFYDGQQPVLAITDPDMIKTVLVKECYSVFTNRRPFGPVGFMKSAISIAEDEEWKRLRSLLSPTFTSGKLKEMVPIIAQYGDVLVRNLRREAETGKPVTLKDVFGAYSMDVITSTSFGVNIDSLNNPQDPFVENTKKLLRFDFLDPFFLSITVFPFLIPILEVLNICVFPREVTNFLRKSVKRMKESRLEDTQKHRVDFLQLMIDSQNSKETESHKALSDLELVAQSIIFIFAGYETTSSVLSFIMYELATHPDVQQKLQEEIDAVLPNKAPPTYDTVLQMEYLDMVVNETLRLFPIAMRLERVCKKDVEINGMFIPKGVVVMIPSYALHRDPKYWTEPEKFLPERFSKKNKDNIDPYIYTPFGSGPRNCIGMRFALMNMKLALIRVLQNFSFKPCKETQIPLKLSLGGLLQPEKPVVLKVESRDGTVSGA

Mus musculus [12] = assay: Upregulation of PGC1alpha gene expression in C57BL/6J mouse muscles at 15 to 150 mg/kg, po; assay type: functional, organism-based; details: Muscle tissue
Cytochrome P450 2D6 = Cytochrome P450 2D6 (Homo sapiens, UniProt P10635); assay: Inhibition of CYP2D6 (unknown origin); assay type: ADME
Cytochrome P450 2D6, sequence (P10635 whole entry): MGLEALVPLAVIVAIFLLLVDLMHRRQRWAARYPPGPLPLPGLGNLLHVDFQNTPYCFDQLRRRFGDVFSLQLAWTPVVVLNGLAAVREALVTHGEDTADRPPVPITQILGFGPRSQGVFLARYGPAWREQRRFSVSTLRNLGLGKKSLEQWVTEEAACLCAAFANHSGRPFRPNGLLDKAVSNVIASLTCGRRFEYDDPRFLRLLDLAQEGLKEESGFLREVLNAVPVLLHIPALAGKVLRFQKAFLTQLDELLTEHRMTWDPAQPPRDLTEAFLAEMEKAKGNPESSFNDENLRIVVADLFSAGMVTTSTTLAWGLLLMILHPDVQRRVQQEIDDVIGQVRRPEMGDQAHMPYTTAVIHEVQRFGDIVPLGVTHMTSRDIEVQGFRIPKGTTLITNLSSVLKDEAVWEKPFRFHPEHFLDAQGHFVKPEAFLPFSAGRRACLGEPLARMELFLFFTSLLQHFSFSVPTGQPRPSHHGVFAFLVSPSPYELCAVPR

Mus musculus [13] = assay: Antidiabetic activity in diet-induced obese C57BL/6J mouse assessed as reduction in plasma triglyceride at 150 mg/kg, po qd for 4 weeks (reference value: 0.62 +/- 0.02 mM); assay type: functional
[14] = AUC (0 to 24 hrs) in Wistar rat at 2 mg/kg, iv by LC-MS/MS analysis; assay type: ADME, organism-based; set-up: time < 24 hr, dose 2 mg/kg, route intravenous; details: plasma
L6 [15] = assay: Activation of AMPK alpha1 D159A/alpha2 K45R mutant in rat L6 cells assessed as stimulation of glucose uptake after 15 mins; assay type: cell-based
[16] = AUC (0 to infinity) in Wistar rat at 10 mg/kg, po by LC-MS/MS analysis; assay type: ADME, organism-based; set-up: time infinity, dose 10 mg/kg, route oral; details: plasma
Mus musculus [17] = assay: Upregulation of long chain acyl CoA dehydrogenase gene expression in C57BL/6J mouse muscles at 15 to 150 mg/kg, po; assay type: functional, organism-based; details: Muscle tissue
Mus musculus [18] = assay: Upregulation of PDK4 gene expression in C57BL/6J mouse muscles at 15 to 150 mg/kg, po; assay type: functional, organism-based; details: Muscle tissue
Mus musculus [19] = assay: Antidiabetic activity in diet-induced obese C57BL/6J mouse assessed as decrease in AUC at 50 to 150 mg/kg, po qd for 4 weeks by glucose tolerance test relative to control; assay type: functional; set-up: scale not given: the % may be the effect or the level left; details: dose mg/kg 50-150
Mus musculus [20] = assay: Upregulation of CPT1 gene expression in C57BL/6J mouse muscles at 15 to 150 mg/kg, po; assay type: functional, organism-based; details: Muscle tissue
L6 [21] = assay: Induction of AMPK phosphorylation in rat L6 cells by Western blotting analysis; assay type: cell-based
[22] = molecular target: T1, Inhibitor of nuclear factor kappa-B kinase subunit beta (Homo sapiens) (UniProt O14920); assay: Activity at IKKbeta (unknown origin)
T1 sequence (whole entry): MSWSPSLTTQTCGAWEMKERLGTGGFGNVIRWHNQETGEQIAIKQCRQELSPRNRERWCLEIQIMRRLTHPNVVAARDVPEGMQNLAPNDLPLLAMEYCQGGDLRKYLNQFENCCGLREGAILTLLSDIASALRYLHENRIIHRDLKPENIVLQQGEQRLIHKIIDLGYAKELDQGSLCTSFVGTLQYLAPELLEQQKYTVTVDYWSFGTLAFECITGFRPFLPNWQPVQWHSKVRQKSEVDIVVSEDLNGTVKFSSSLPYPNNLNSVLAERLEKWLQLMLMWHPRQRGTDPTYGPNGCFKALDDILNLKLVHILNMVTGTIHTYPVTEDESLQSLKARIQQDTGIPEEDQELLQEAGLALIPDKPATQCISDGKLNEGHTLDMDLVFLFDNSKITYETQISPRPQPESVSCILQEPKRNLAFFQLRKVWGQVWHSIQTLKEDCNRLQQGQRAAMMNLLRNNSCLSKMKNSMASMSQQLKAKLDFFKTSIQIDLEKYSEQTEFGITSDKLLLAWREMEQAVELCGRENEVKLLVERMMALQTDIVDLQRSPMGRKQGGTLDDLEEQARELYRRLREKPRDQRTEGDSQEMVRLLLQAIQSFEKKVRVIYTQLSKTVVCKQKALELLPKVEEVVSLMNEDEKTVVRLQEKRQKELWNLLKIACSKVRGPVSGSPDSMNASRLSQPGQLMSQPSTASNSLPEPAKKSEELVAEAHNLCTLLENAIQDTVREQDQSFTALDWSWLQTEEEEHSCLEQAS

Cytochrome P450 1A2 = molecular target: T2, Cytochrome P450 1A2 (Homo sapiens, UniProt P05177); assay: Inhibition of CYP1A2 (unknown origin); assay type: ADME
T2 sequence (P05177 whole entry): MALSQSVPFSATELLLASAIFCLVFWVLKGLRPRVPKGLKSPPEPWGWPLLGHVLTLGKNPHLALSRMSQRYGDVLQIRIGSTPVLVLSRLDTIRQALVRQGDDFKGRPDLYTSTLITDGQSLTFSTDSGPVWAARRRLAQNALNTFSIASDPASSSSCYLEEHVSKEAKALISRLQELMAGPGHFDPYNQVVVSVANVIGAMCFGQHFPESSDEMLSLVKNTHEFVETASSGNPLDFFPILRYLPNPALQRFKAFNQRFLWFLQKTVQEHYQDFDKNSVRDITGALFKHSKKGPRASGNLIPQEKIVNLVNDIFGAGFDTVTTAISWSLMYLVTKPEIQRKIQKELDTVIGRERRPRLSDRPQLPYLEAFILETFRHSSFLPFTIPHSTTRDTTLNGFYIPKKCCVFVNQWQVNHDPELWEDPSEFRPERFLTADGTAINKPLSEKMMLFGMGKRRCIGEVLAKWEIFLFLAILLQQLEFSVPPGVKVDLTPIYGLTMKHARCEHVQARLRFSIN

Mus musculus [23] = assay: Upregulation of UCP2 gene expression in C57BL/6J mouse muscles at 15 to 150 mg/kg, po; assay type: functional, organism-based; details: Muscle tissue

For `O=C(O)c1cccc(CN2C(=O)/C(=C(\c3ccccc3)c3ccc(Cl)cc3)c3ccccc32)c1`, the AUC(0-t) at 24 h [1] was 28900 ng·h/mL, the Activity (L6 [2]) was “Dose-dependent effect” and the Activity [3] was “inactive”. For the same compound, the IC50 [4] was > 20000 nM, the EC50 (AMPK alpha2/beta1/gamma1) was 1200 nM and the Activity [5] was “inactive”. For the same compound, the Drug metabolism [6] was “Not Active”, the Activity (Mus musculus [7]) was “Active” and the bioavailability [8] was 33.7%. For the same compound, the Activity (Mus musculus [9]) was “Active”, the half-life [10] was 4 h and the Activity (L6 [11]) was “Dose-dependent effect”. For the same compound, the Drug metabolism (Liver microsomes) was “Not Active”, the “inhibition (INH)” value (Cytochrome P450 3A4) was “Not Active” and the Activity (Mus musculus [12]) was “Active”. For the same compound, the “inhibition (INH)” value (Cytochrome P450 2D6) was “Not Active”, the Activity (Mus musculus [13]) was 0.54 mM and the AUC(0-t) at 24 h [14] was 17300 ng·h/mL. For the same compound, the Activity (L6 [15]) was “inactive”, the AUC(0-inf) [16] was 29500 ng·h/mL and the Activity (Mus musculus [17]) was “Active”. The Activity (Mus musculus [18]) was “Active”, the Activity (Mus musculus [19]) was 30% and the Activity (Mus musculus [20]) was “Active”. The Activity (L6 [21]) was “Dose-dependent effect”, the Activity [22] was “inactive” and the “inhibition (INH)” value (Cytochrome P450 1A2) was “Not Active”. For the same compound, the Activity (Mus musculus [23]) was “Active”.
